Like-named read-outs stand apart in the source and are kept apart here.

In one assay the target is T1, human haspin kinase (Homo sapiens, UniProt Q8TF76).
T1 sequence (Q8TF76 1-798): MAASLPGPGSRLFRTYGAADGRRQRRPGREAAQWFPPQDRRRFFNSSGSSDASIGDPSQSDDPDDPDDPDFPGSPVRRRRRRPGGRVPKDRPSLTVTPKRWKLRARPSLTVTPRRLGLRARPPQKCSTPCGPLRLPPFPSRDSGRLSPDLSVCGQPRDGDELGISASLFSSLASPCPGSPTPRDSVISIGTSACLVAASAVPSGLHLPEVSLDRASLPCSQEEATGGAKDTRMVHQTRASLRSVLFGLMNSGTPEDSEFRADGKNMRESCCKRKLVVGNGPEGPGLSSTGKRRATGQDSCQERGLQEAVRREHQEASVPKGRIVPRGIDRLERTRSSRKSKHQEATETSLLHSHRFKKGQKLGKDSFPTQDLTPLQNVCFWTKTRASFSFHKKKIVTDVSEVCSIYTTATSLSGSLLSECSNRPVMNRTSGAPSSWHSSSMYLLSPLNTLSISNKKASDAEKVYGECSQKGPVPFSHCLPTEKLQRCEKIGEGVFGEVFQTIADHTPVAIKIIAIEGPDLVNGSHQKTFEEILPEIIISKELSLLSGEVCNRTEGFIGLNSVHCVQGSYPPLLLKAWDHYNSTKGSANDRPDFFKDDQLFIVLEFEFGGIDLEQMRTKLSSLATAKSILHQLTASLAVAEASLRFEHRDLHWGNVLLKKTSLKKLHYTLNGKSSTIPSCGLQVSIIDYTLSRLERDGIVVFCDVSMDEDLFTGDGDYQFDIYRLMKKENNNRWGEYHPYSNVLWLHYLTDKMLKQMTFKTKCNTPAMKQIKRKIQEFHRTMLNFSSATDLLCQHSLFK
In words: haspin kinase TR-FRET assay. Format: biochemical. In short, it runs like this: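 Human haspin activity measured by TR-FRET at varying test compound concentrations to give IC50, using the HTS format: histone H3 peptide substrate, with phosphorylated product (H3T3ph) detected by a europium-labelled phosphospecific monoclonal antibody. For the selectivity ratio, DYRK2 was assayed by 33P incorporation into Woodtide peptide with human N-terminal GST-fused DYRK2 and γ33P-ATP.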

The target of the next assay is T2, human DYRK2 (Homo sapiens, UniProt Q92630).
T2 sequence (Q92630 1-601): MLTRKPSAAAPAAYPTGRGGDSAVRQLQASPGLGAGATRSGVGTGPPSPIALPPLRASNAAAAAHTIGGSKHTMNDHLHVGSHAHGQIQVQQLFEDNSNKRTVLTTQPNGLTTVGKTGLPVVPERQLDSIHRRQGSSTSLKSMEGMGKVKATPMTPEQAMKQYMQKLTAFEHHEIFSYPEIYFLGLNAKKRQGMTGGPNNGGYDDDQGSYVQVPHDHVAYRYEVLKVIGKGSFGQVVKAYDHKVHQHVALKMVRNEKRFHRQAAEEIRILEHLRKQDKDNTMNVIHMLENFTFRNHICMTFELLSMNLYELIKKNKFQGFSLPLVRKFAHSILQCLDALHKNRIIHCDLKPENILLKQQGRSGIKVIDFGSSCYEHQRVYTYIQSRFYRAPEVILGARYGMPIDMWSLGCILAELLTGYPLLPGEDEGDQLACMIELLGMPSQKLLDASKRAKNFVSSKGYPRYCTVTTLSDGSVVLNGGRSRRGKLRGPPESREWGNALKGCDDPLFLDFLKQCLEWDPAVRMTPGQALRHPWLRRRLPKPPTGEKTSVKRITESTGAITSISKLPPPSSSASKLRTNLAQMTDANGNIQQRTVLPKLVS
In words: DYRK2 kinase 33P-incorporation into Woodtide peptide. Format: biochemical. The conditions noted are these: read-out: IC50 DYRK2, Woodtide substrate.

Setting [1] is: read-out: IC50 haspin, TR-FRET assay.

Consider `COc1ccc2nc3ccc(OC)cc3c(SCCCN3C(=O)c4ccccc4C3=O)c2c1` [Compound 41], for which the half-inhibitory concentration (IC50) (in general, the concentration needed to halve the response being measured) at human haspin kinase (setting [1]) amounted to 2.1 µM.
With `COc1ccc2nc3ccc(Cl)cc3c(SCCCN)c2c1` [Compound 33], the IC50 is 9.9 µM at human DYRK2, 0.055 µM on human haspin kinase (setting [1]) and less than 0.06 µM at human haspin kinase (read-out: haspin IC50). Also, the “selectivity for haspin over DYRK2” value on human haspin kinase (ratio of IC50 values) came out at 180 fold.

(Values after paper PMC2923816 (Bioorganic & medicinal chemistry letters, 2010).)
